We go through ten compounds from ChEMBL document CHEMBL1137147, “Low molecular weight thrombin inhibitors with excellent potency, metabolic stability, and oral bioavailability” (Bioorg Med Chem Lett, 2004).

A short description of data set [1]: Plasma half life in dog when administered 1 mg/kg perorally. Also noted: dose 1 mg/kg, route oral. Particulars: po. Format: ADME, organism-based, Canis lupus familiaris. Summed up: (§1)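 Amorphous TFA salts given orally at 1 mg/kg in 1% methocel to beagle dogs (n = 2). Blood sampled over 8 h post dose plus a final 24 h sample. Drug isolated from plasma by solid-phase extraction and quantified by LC–MS/MS against a standard curve. AUC and t1/2 derived from the concentration–time curve.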

Data set [2] deals with Rattus norvegicus. Put plainly: Percent free rat plasma protein binding after administration of the compound. The class given is functional.
The target of a further data set is Prothrombin (Homo sapiens, UniProt P00734). Put plainly: Inhibition constant against human Thrombin.
Data set [3] can be described thus: Percent free human plasma protein binding after administration of the compound. Format: functional.
Data set [4] has as its system Rattus norvegicus. Put plainly: Effect (10 ug/kg/min) on FeCl3 induced clot formation on carotid artery, expressed as no. of vessel occlusions out of 6 rats. Format: functional. Summed up: (§2)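 Anesthetized rats given test compound by intravenous infusion at 10 µg/kg/min for 180 min. Topical FeCl3 applied to the carotid artery at 120 min post dose, then carotid blood flow monitored for 60 min. Result is the number of animals with occluded vessels (n = 5 or 6).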

Data set [5] in a line: Area under the curve in dog when administered 1 mg/kg perorally. Further details: dose 1 mg/kg, route oral. Format: ADME, organism-based, Canis lupus familiaris. Particulars: in vivo, po. The gist of the method: as §1
Data set [6] relates to Rattus norvegicus. The data set is described as follows: Effect (10 ug/kg/min) on FeCl3 induced clot formation on carotid artery, expressed as no. of vessel occlusions out of 5 rats. Format: functional. Summed up: as §2

In turn, `NCc1ccc(Cl)cc1CNC(=O)[C@@H]1CCCN1C(=O)[C@H](O)C1CCCCC1` gave a half-life in data set [1] of 2 h. Moreover, the Activity in the data set with Rattus norvegicus [2] was 36%; in data set [3], 4%; with Rattus norvegicus [4], 0. In addition, the affinity on Prothrombin, expressed as Ki, was 0.27 nM. This compound also yielded an area under the curve (AUC) in data set [5] of 1.7 µM·h.
`CC(C)(C)[C@@H](O)C(=O)N1CCC[C@H]1C(=O)NCc1cc(Cl)ccc1CN` showed a half-life in data set [1] of 5.4 h. Also, the Activity with Rattus norvegicus [2] was 54%; in data set [3] it was 24%; with Rattus norvegicus [4] it was 0. The Ki on Prothrombin worked out at 2.1 nM. In data set [5], this compound returned an AUC of 10 µM·h.
Consider `NCc1ccc(Cl)cc1CNC(=O)[C@@H]1CCCN1C(=O)[C@@H](O)c1ccccc1`, for which the affinity on Prothrombin corresponds to a Ki of 80 nM.
`CC(C)(C1CC1)[C@@H](O)C(=O)N1CC[C@H]1C(=O)NCc1cc(Cl)ccc1CN` gave a half-life in data set [1] of 4.7 h. Further, the Activity is reported as 17% with Rattus norvegicus [2], 0 in the data set on Rattus norvegicus [6] and 11% in data set [3]. The affinity at Prothrombin, expressed as Ki, was 3.7 nM. Also, in data set [5], the AUC worked out at 11 µM·h.
As to `NCc1ccc(Cl)cc1CNC(=O)[C@@H]1CCCN1C(=O)CO`, the half-life in data set [1] was 13 h. Moreover, the Activity in the data set on Rattus norvegicus [2] is given as 9%; with Rattus norvegicus [6], 4; in data set [3] it was 1%. Also, the inhibition constant Ki on Prothrombin came out at 0.5 nM. Moreover, the AUC in data set [5] was determined as 30 µM·h.
For `NCc1ccc(Cl)cc1CNC(=O)[C@@H]1CCCN1C(=O)[C@H](O)c1ccccc1`, in data set [1], the half-life was 2 h. Also, the Ki on Prothrombin amounted to 0.9 nM. Besides, the AUC in data set [5] came to 1.4 µM·h.
Compound `C[C@@](O)(C(=O)N1CCC[C@H]1C(=O)NCc1cc(Cl)ccc1CN)c1ccccc1` showed a half-life in data set [1] of 3.4 h. Moreover, the Activity stood at 24% in the data set on Rattus norvegicus [2], 15% in data set [3] and 1 in the data set on Rattus norvegicus [4]. The affinity at Prothrombin, expressed as Ki, was 2.7 nM. The AUC in data set [5] amounted to 14 µM·h.
With `CC(C)[C@@H](O)C(=O)N1CCC[C@H]1C(=O)NCc1cc(Cl)ccc1CN`, the half-life in data set [1] was 4.2 h. Besides, the results for the Activity (in the data set with Rattus norvegicus [2]; in data set [3]; in the data set with Rattus norvegicus [4]) were 60%, 63% and 2, respectively. On Prothrombin, this compound displayed a Ki of 5.6 nM. This compound also came in with an AUC in data set [5] of 4.9 µM·h.
Turning to `C[C@](O)(C(=O)N1CCC[C@H]1C(=O)NCc1cc(Cl)ccc1CN)c1ccccc1`, the half-life in data set [1] was 3.1 h. On Prothrombin, this compound showed a Ki of 4.7 nM. Further, the AUC in data set [5] stood at 21 µM·h.
`CC(C)(C)[C@@H](O)C(=O)N1CC[C@H]1C(=O)NCc1cc(Cl)ccc1CN` gave a half-life in data set [1] of 3.4 h. Also, the Activity in the data set with Rattus norvegicus [2] stood at 26%; in the data set with Rattus norvegicus [6] it was 0; in data set [3] it was 21%. At Prothrombin, the Ki came to 5 nM. In data set [5], this compound yielded an AUC of 3.5 µM·h.

By half-life is commonly meant the time in which the quantity being followed falls by half. By Ki is commonly meant a measure of affinity in units of concentration, obtained from inhibition or displacement. The low end stands for higher affinity, the high end for lower affinity. A word on the AUC: it is the area under the concentration-time curve, a measure of exposure. Lower therefore signals low exposure.
